Our source for the EC50, CC50 and MCC values is ChEMBL document CHEMBL1142504, “Influence of 6- or 8-substitution on the antiviral activity of 3-arylalkylthiomethylimidazo[1,2-a]pyridine against human cytomegalovirus (CMV) and varicella-zoster virus (VZV): part II” (Bioorg Med Chem, 2008).

The subject of data set [1] is Human alphaherpesvirus 3. The experiment in a line: Antiviral activity against thymidine kinase expressing Varicella-Zoster virus Oka in HEL cells assessed as inhibition of viral cytopathicity. It counts as functional, organism-based. The conditions noted are these: Human alphaherpesvirus 3, Oka. The essentials: (§1)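 VZV input was 20 PFU per HEL cell culture. Cultures were incubated with test compound for 5 days at 37 °C under 5% CO2, then fixed and stained. Viral plaque formation was counted against the untreated control to give the EC50.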
For orientation: Cytopathic effects are the visible damage that an infection or toxin causes in cultured cells.

In data set [2] the test system is Human betaherpesvirus 5. Briefly: Antiviral activity against human cytomegalovirus Davis in HEL cells assessed as inhibition of viral cytopathicity. In kind it is functional, organism-based. The conditions noted are these: Human betaherpesvirus 5, Davis. In outline: (§2)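 Confluent HEL cell cultures were inoculated with 100 PFU of HCMV. After 2 h adsorption, residual virus was removed and cells were incubated with varying concentrations of test compound. Viral cytopathicity was scored when it reached completion in the untreated virus-infected controls, and the EC50 was taken from this read-out.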

Data set [3] is described as follows: Cytotoxicity against HEL cells assessed as reduction of growth after 3 days. In kind it is cell-based. The conditions noted are these: human. In outline:
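HEL cell suspensions were added to wells holding varying concentrations of test compound. Plates were incubated 3 days at 37 °C in a humidified CO2 incubator, and viable cells were counted with a Coulter Counter. CC50 is the concentration that reduced viable cell number by 50%.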

Data set [4] relates to Human betaherpesvirus 5. Briefly: Antiviral activity against human cytomegalovirus AD169 in HEL cells assessed as inhibition of viral cytopathicity. In kind it is functional, organism-based. The conditions noted are these: Human betaherpesvirus 5, AD169, HEL. In outline:
as §2

The subject of data set [5] is Human alphaherpesvirus 3. The experiment in a line: Antiviral activity against thymidine kinase deficient Varicella-Zoster virus 07/1 in HEL cells assessed as inhibition of viral cytopathicity. In kind it is functional, organism-based. To be noted: Human alphaherpesvirus 3, HEL. In outline:
as §1

Data set [6] in a line: Cytotoxicity against HEL cells assessed as morphological alteration after 3 days. It counts as cell-based. To be noted: human. In outline:
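HEL cell cultures were examined by microscope. Cytotoxicity was recorded as the minimum cytotoxic concentration (MCC), meaning the lowest compound concentration that caused a detectable alteration of cell morphology.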

Each structure is given as a SMILES string. In brackets after ≈: the same amount, converted by molar mass.

With `Cc1cc(-n2ccc3cccnc32)c2ncc(CSCCc3ccccc3)n2c1`, the EC50 (usually the concentration giving half of the maximal effect) in the data set on Human alphaherpesvirus 3 [1] was found to be 6.6 µg/mL (≈ 16.6 µM); with Human betaherpesvirus 5 [2] it was 1.8 µg/mL (≈ 4.52 µM); in the data set on Human betaherpesvirus 5 [4], 4 µg/mL (≈ 10 µM); with Human alphaherpesvirus 3 [5] it was 14 µg/mL (≈ 35.1 µM). Besides, the CC50 (commonly the concentration that lowers cell viability or growth by half) at 72 h in data set [3] is more than 100 µg/mL. For the same compound, in data set [6], the MCC at 72 h was determined as 100 µg/mL.

`Cc1cc(-n2ccnc2)c2ncc(CSCCc3ccccc3)n2c1`: the EC50 was more than 4 µg/mL with Human alphaherpesvirus 3 [1], 2.3 µg/mL (≈ 6.6 µM) with Human betaherpesvirus 5 [2], 3.1 µg/mL (≈ 8.9 µM) in the data set on Human betaherpesvirus 5 [4] and more than 4 µg/mL with Human alphaherpesvirus 3 [5]. The CC50 at 72 h in data set [3] was 10 µg/mL (≈ 28.7 µM). In addition, the MCC at 72 h in data set [6] stood at 20 µg/mL.

`Cc1cc(N2CCCC2=O)c2ncc(CSCCc3ccccc3)n2c1`: the EC50 in the data set on Human alphaherpesvirus 3 [1], in the data set on Human betaherpesvirus 5 [2], in the data set with Human betaherpesvirus 5 [4] and with Human alphaherpesvirus 3 [5] was more than 4 µg/mL throughout. In data set [3], the CC50 at 72 h came to 25 µg/mL (≈ 68.4 µM). The MCC at 72 h in data set [6] was 20 µg/mL.

`Cc1cc(N2CCOCC2)cn2c(CSCCc3ccccc3)cnc12`: the EC50 in the data set on Human alphaherpesvirus 3 [1], in the data set with Human betaherpesvirus 5 [2], in the data set with Human betaherpesvirus 5 [4] and in the data set with Human alphaherpesvirus 3 [5] was more than 20 µg/mL each time. For the same compound, in data set [3], the CC50 at 72 h came to 45 µg/mL (≈ 122 µM). Besides, the MCC at 72 h in data set [6] came to 100 µg/mL.

For `Cc1cc(-c2ccsc2)cn2c(CSCc3ccccc3)cnc12`, the EC50 with Human alphaherpesvirus 3 [1] was more than 0.8 µg/mL; in the data set with Human betaherpesvirus 5 [2] it was 0.8 µg/mL (≈ 2.28 µM); in the data set on Human betaherpesvirus 5 [4] it was more than 0.8 µg/mL; with Human alphaherpesvirus 3 [5], more than 0.8 µg/mL. In data set [3], the CC50 at 72 h worked out at 9.4 µg/mL (≈ 26.8 µM). Also, the MCC at 72 h in data set [6] came to 4 µg/mL.

With `Cc1cc(-n2ccc3ccccc32)cn2c(CSCCc3ccccc3)cnc12`, the concentration for a half-maximal effect (EC50) was more than 20 µg/mL in the data set with Human alphaherpesvirus 3 [1], 1.8 µg/mL (≈ 4.53 µM) with Human betaherpesvirus 5 [2], more than 4 µg/mL in the data set with Human betaherpesvirus 5 [4] and more than 4 µg/mL with Human alphaherpesvirus 3 [5]. Besides, the CC50 at 72 h in data set [3] came to 18 µg/mL (≈ 45.3 µM). Further, the MCC at 72 h in data set [6] was more than 20 µg/mL.

With `Cc1cc(Sc2ccc(Cl)cc2)cn2c(CSCCc3ccccc3)cnc12`, the EC50 with Human alphaherpesvirus 3 [1], in the data set on Human betaherpesvirus 5 [2], in the data set on Human betaherpesvirus 5 [4] and in the data set on Human alphaherpesvirus 3 [5] was more than 4 µg/mL each time. In addition, in data set [3], the CC50 at 72 h came to 14 µg/mL (≈ 32.9 µM). Also, the MCC at 72 h in data set [6] came out at 20 µg/mL.

`Cc1cc(-c2ccsc2)c2ncc(CSCc3ccccc3)n2c1`: the EC50 is 7.3 µg/mL (≈ 20.8 µM) in the data set on Human alphaherpesvirus 3 [1], 2.1 µg/mL (≈ 5.99 µM) in the data set with Human betaherpesvirus 5 [2], 4 µg/mL (≈ 11.4 µM) in the data set on Human betaherpesvirus 5 [4] and 6.5 µg/mL (≈ 18.5 µM) in the data set with Human alphaherpesvirus 3 [5]. The CC50 at 72 h in data set [3] was found to be 100 µg/mL (≈ 285 µM). Also, the MCC at 72 h in data set [6] was 100 µg/mL.

Turning to `Cc1cc(-n2cccc2)cn2c(CSCCc3ccccc3)cnc12`, the EC50 is more than 4 µg/mL in the data set with Human alphaherpesvirus 3 [1], 1.3 µg/mL (≈ 3.74 µM) in the data set with Human betaherpesvirus 5 [2], more than 0.8 µg/mL in the data set on Human betaherpesvirus 5 [4] and more than 0.8 µg/mL in the data set with Human alphaherpesvirus 3 [5]. Further, the CC50 at 72 h in data set [3] amounted to 11 µg/mL (≈ 31.7 µM). In addition, in data set [6], the MCC at 72 h was not below 4 µg/mL.

On to `Cc1cc(-c2ccc3[nH]ccc3c2)cn2c(CSCCc3ccccc3)cnc12`, for which the values for the EC50 with Human betaherpesvirus 5 [2] and in the data set with Human betaherpesvirus 5 [4] were more than 4 µg/mL and more than 20 µg/mL, respectively. Besides, the CC50 at 72 h in data set [3] amounted to 26 µg/mL (≈ 65.4 µM). Moreover, the MCC at 72 h in data set [6] is not below 20 µg/mL.

As to `Cc1cc(-c2ccoc2)cn2c(CSCCc3ccccc3)cnc12`, the EC50 was 2.4 µg/mL (≈ 6.89 µM) in the data set with Human alphaherpesvirus 3 [1], 0.27 µg/mL (≈ 0.775 µM) in the data set on Human betaherpesvirus 5 [2], more than 0.8 µg/mL in the data set with Human betaherpesvirus 5 [4] and more than 0.8 µg/mL in the data set on Human alphaherpesvirus 3 [5]. In data set [3], the CC50 at 72 h came to 12 µg/mL (≈ 34.4 µM). In addition, in data set [6], the MCC at 72 h is more than 4 µg/mL.

For `Cc1cc(Sc2ccc(O)cc2)cn2c(CSCCc3ccccc3)cnc12`, the EC50 in the data set on Human alphaherpesvirus 3 [1] was more than 0.8 µg/mL; in the data set on Human betaherpesvirus 5 [2] it was 0.8 µg/mL (≈ 1.97 µM); in the data set on Human betaherpesvirus 5 [4], more than 0.8 µg/mL; in the data set with Human alphaherpesvirus 3 [5], more than 0.8 µg/mL. For the same compound, the CC50 at 72 h in data set [3] was determined as 100 µg/mL (≈ 246 µM). In data set [6], the MCC at 72 h came out at 4 µg/mL.

For `Cc1cc(-n2cccc2)c2ncc(CSCCc3ccccc3)n2c1`, the EC50 was more than 20 µg/mL with Human alphaherpesvirus 3 [1], 1.8 µg/mL (≈ 5.18 µM) in the data set on Human betaherpesvirus 5 [2], 1.8 µg/mL (≈ 5.18 µM) in the data set with Human betaherpesvirus 5 [4] and more than 20 µg/mL in the data set on Human alphaherpesvirus 3 [5]. In addition, the CC50 at 72 h in data set [3] was 26 µg/mL (≈ 74.8 µM). In data set [6], the MCC at 72 h amounted to 100 µg/mL.

Turning to `Cc1cc(N2CCCC2)c2ncc(CSCc3ccccc3)n2c1`, the EC50 in the data set with Human alphaherpesvirus 3 [1] was 17.7 µg/mL (≈ 52.4 µM); in the data set on Human betaherpesvirus 5 [2] it was 5.2 µg/mL (≈ 15.4 µM); with Human betaherpesvirus 5 [4], 10 µg/mL (≈ 29.6 µM); in the data set on Human alphaherpesvirus 3 [5], more than 4 µg/mL. For the same compound, the CC50 at 72 h in data set [3] worked out at 52 µg/mL (≈ 154 µM). Besides, in data set [6], the MCC at 72 h was not below 20 µg/mL.

Turning to `Cc1cc(C#N)c2ncc(CSCCc3ccccc3)n2c1`, the EC50 in the data set on Human alphaherpesvirus 3 [1] is 16.4 µg/mL (≈ 53.3 µM); with Human betaherpesvirus 5 [2], 2 µg/mL (≈ 6.51 µM); in the data set on Human betaherpesvirus 5 [4] it was 2.2 µg/mL (≈ 7.16 µM); in the data set with Human alphaherpesvirus 3 [5], more than 4 µg/mL. Moreover, the CC50 at 72 h in data set [3] was more than 100 µg/mL. In addition, the MCC at 72 h in data set [6] was not below 20 µg/mL.

In the case of `Cc1cc(N2CCOCC2)c2ncc(CSCCc3ccccc3)n2c1`, the EC50 in the data set with Human alphaherpesvirus 3 [1] was 53.6 µg/mL (≈ 146 µM); in the data set on Human betaherpesvirus 5 [2], 8.2 µg/mL (≈ 22.3 µM); in the data set with Human betaherpesvirus 5 [4], more than 4 µg/mL; in the data set with Human alphaherpesvirus 3 [5], 36.6 µg/mL (≈ 99.6 µM). Also, in data set [3], the CC50 at 72 h worked out at 49 µg/mL (≈ 133 µM). For the same compound, in data set [6], the MCC at 72 h was more than 100 µg/mL.
